# Most compounds without a hit are left out; they make up all but 1.6% or so of the library.
# Vif imaging: HIV Vif inhibition. HEK293T cells, Vif self-association by quenched fluorescence, imaging, 24 h. inhibition, % at 7.49 µM. hit rate 0.35% among 340,000. AID 602346; in the data active = inhibition above about 50%, passing the limit was not always enough
# A1 inh: inhibitors of the anti-apoptotic protein A1, read as caspase activation | MEF A1-2A-BIM cells, Caspase-Glo 3/7 luminescence, 3 h; percent of clofoctol response, vehicle zero | caspase activation, % (concentration not given with the values) | hit rate 0.066% among 330,000 | AID 2462;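 active = over half of replicate activation scores above 10%, or exactly half above 10 with the replicate mean above 10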
# SR-BI HDL uptake: inhibitors of mouse SR-BI mediated HDL lipid uptake. Q61009. ldlA[mSR-BI] CHO cells, DiI-HDL uptake fluorescence, 3 h. inhibition, % at 12.5 µM. hit rate 0.96% among 320,000;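 active = mean replicate inhibition of at least 70% and a set share of replicates each scoring 70 or more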;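 note: 0% = median of neutral control wells and 100% = median of positive control wells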
# Target sequence (Q61009 whole entry, looked up): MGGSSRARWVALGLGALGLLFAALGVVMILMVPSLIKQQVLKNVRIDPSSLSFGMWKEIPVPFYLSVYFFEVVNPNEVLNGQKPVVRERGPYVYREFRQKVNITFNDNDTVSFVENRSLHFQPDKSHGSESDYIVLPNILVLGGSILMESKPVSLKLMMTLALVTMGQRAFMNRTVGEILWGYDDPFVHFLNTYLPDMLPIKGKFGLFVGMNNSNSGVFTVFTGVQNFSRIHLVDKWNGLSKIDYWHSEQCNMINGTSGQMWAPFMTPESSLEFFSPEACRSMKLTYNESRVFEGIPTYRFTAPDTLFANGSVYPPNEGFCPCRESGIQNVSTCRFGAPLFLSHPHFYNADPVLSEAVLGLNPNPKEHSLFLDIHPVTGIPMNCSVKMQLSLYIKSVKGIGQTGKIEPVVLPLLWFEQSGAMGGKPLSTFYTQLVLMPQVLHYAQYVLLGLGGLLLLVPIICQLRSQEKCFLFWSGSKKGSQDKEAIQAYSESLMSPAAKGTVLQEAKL
# H9c2 TAG inh: inhibitors of triacylglycerol accumulation; H9c2 cells, Nile Red lipid (TAG) fluorescence; cells loaded with 200 µM oleic acid; hit rate 0.66% among 230,000; AID 651582; inhibition, % at 12.5 µM;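 active = pattern-corrected inhibition of lipid staining of at least 50% with the nuclear-stain viability signal not falling by more than 50%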;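 note: 0% = DMSO wells and 100% = triacsin C control wells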
# SR-BI DiI-HDL act: activators of SR-BI mediated HDL lipid uptake | CHO ldlA[mSR-BI] cells, DiI-HDL uptake fluorescence, 3 h; 100 = double the neutral-control signal | activation, % at 12.5 µM | hit rate 0.096% among 320,000 | AID 504775;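 active = mean replicate activation of at least 60% and every replicate at or above 60%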;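 note: 0% = median plate neutral-control signal and 100% = twice that signal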
#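 Test system: SR-BI-overexpressing, LDLR-lacking CHO cells. Measured by: DiI fluorescence, bottom read. Medium: Ham's F12 with 0.5% BSA, HEPES 25 mM, pH 7.4. Timing: 3 h uptake period with compound, 37 °C.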
# TAG conf: confirmation of triacylglycerol accumulation inhibitors | shares compounds with H9c2 TAG inh | H9c2 lipid accumulation, Nile Red fluorescence; cells loaded with 200 µM oleic acid | inhibition, % at 12.5 µM | hit rate 71% among 990 | AID 651629;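 active = mean inhibition across replicates of 40% or more; inactive = mean inhibition below 40%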;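 note: plate controls were DMSO only wells for no effect and Triacsin C treated wells for full effect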
# * hit, by the source's call; ? = inconclusive; . = no result given.
SMILES,Vif imaging,A1 inh,SR-BI HDL uptake,H9c2 TAG inh,SR-BI DiI-HDL act,TAG conf
CCOC(=O)CCC(NC(=O)CCCCCCCC(=O)NC(CCC(=O)OCC)C(=O)OCC)C(=O)OCC (configuration not stated),2.0,1.3,17.8,.,-17.8,.
COc1ccc(OC)c(CN2CCN(C(=O)c3ccc(S(=O)(=O)Nc4ccccc4F)cc3)CC2)c1,4.0,-0.2,57.7,-6.0,-57.7,.
Cc1nn(CC(=O)Nc2c(F)c(F)cc(F)c2F)c(=O)c2cccn12,-1.4,0.7,-34.0,.,34.0,.
O=C(C1CCN(c2ncnc3c2nc2n3CCCCC2)CC1)N1CCN(c2ccccc2F)CC1,-3.4,0.2,29.5,.,-29.5,.
Cc1ccn2c(/C=N/OCc3ccc(F)cc3)c(-c3ccc(Cl)cc3)nc2c1,13.6,-1.1,62.7,24.4,-62.7,.
O=C(O)c1cc([N+](=O)[O-])ccc1-c1ccc([N+](=O)[O-])cc1C(=O)O,9.2,.,.,10.6,.,.
CSc1nc(N(C)NC(=O)c2ccc(Cl)cc2)c2ccccc2n1,5.9,0.7,-13.8,64.9*,13.8,66.2*
COc1cc(C(=O)OCn2nnc3ccccc3c2=O)cc(OC)c1OC,8.1,-0.2,3.7,1.7,-3.7,.
COc1ccccc1[C@H]1C(c2cccc(C)c2)=NN(c2ccccc2)[C@@H]1CO,-1.9,.,17.7,72.2*,-17.7,15.1
CC1(C(=O)Nc2cccc(Oc3ccccc3)c2)Cc2c(-c3ccc4c(c3)OCO4)ccnc2O1 (configuration not stated),-4.2,.,.,63.1*,.,46.7*
Cc1ccc(NC(=O)CSc2nnc(C)c(=O)n2N)cc1Cl,-13.9,-0.1,-7.1,50.8*,7.1,44.4*
O=C(CSc1nc2ccccc2c(=O)n1Cc1ccco1)c1ccccc1,-11.2,1.9,-2.3,.,2.3,.
COCCN(C(=O)COC(=O)c1cc2ccccc2cc1OC)c1c(N)n(Cc2ccccc2)c(=O)[nH]c1=O,.,-0.8,55.3,11.0,-55.3,.
O=C(NCCS(=O)(=O)NCc1ccc2c(c1)OCO2)c1ccccc1,3.4,-0.5,-18.3,-5.3,18.3,.
C[C@]12CCC(=O)C=C1CC[C@@H]1[C@@H]2[C@@H](O)C[C@@]2(C)[C@H]1CC[C@]2(O)C(=O)CO,-1.1,-0.4,2.2,30.4,-2.2,.
C[C@@H]1CCCCO[C@H](CN(C)S(=O)(=O)c2ccc(F)cc2)[C@@H](C)CN([C@H](C)CO)C(=O)c2cc(NC(=O)Nc3ccc(C(F)(F)F)cc3)ccc2O1,-2.1,.,.,45.9,.,.
CCOc1ccccc1C(=O)Nc1cccc(-c2ccc(N3CCOCC3)nn2)c1,11.6,-0.3,55.5,-10.5,-55.5,.
C[C@@H](OC(=O)N1CCCCC1)[C@H]1O[C@]2(C)CCCC[C@H]1O2,0.9,-0.3,-35.3,-5.1,35.3,.
CC(C)(C)c1csc(NC(=O)c2cccs2)n1,.,-0.3,-9.5,72.8*,9.5,34.2
CC(C)(C)OC(=O)[C@H](Cc1ccccc1)NC(=O)c1ncn2c1c(=O)[nH]c1ccc(Br)cc12,-2.3,.,.,64.8*,.,77.0*
CC(C)Cc1nc2sc3c(NCc4ccco4)ncnc3c2c2c1COC(C)(C)C2,-16.4,1.0,39.4,53.6*,-39.4,47.1*
CCOc1ccccc1NC(=O)C(CC(C)C)NC(=O)C1CCCCC1 (configuration not stated),.,0.3,48.6,50.5*,-48.6,35.2
CCC(C)(C)c1ccc(Oc2cccc(C(=O)O)c2)cc1,-6.5,0.1,-6.8,.,6.8,.
O=C(NCCOc1nc(N2CCOCC2)nc(N2CCOCC2)n1)Nc1ccccc1,11.9,-0.5,-6.3,54.4*,6.3,30.4
NC(Cc1ccc(C(F)(F)F)cc1)c1csc(Nc2ccc(C(=O)NCCCO)cn2)n1 (configuration not stated),7.2,.,.,57.5*,.,38.4
SMILES,Vif imaging,A1 inh,SR-BI HDL uptake,H9c2 TAG inh,SR-BI DiI-HDL act,TAG conf
Cc1nc2ccccc2c2oc(C(=O)NC3CC3)cc12,.,1.2,-13.8,12.2,13.8,.
COc1ccc(C(=O)c2cc([N+](=O)[O-])ccc2N2CCOCC2)cc1,?,1.0,32.5,38.1,-32.5,.
Cc1ccc2c(c1)-c1c(cnn1CC(=O)Nc1ccccc1N1CCN(C)CC1)CO2,4.5,0.2,3.1,53.2*,-3.1,50.8*
CCOC(=O)c1cc(-c2ccncc2)nc2c1c(C)nn2-c1ccccn1,?,-1.7,23.4,67.9*,-23.4,42.6*
O=C1NC(c2cccc3ccccc23)Nc2ccc(Cl)cc21 (configuration not stated),-3.5,.,15.2,52.1*,-15.2,36.5
COC(=O)[C@@]1(Cc2ccccc2)[C@H]2C(=O)N(Cc3ccccc3)C(=O)[C@H]2[C@H]2CN=C(SCc3ccc(Cl)cc3)N21,-22.0,.,-1.0,51.1*,1.0,70.9*
C[C@]12c3[nH]c4ccccc4c3CCN1C(=O)C(CC(=O)NCC13CC4CC(CC(C4)C1)C3)C[C@@H]2C(=O)N1CCCCC1 (some centres not stated),0.6,-0.2,-4.2,83.0*,4.2,60.5*
Cc1cccc(N2CN(S(=O)(=O)c3cccc([N+](=O)[O-])c3)c3nc4ccccc4nc32)c1,-15.0,4.8,6.7,54.3*,-6.7,37.0
COc1ccc2[nH]c3c(c2c1)CCN1C(=O)C(CC(=O)NC/C=C(\C)CCC=C(C)C)C[C@H](C(=O)N(C(C)C)C(C)C)[C@@]31C (some centres not stated),-25.3,.,25.8,54.5*,-25.8,55.2*
CC(C(=O)Nc1ccc(S(=O)(=O)N2CCOCC2)cc1)N1C(=O)C2CC=CCC2C1=O (configuration not stated),9.8,-1.0,-11.5,5.4,11.5,.
O=C(Nc1ccc(Cl)cc1)c1cc2c(cc1O)[nH]c1ccccc12,1.3,0.8,-15.3,.,15.4,.
O=C(NCCCCCCCN1CCCCCCC1)C(C1CCCCC1)C1CCCCC1,-18.9,.,-18.4,69.9*,18.4,50.6*
O=C(c1cccc([N+](=O)[O-])c1)N1CCN(c2cccc(Cl)c2)CC1,18.4,0.2,-1.7,5.7,1.7,.
CCCCNC(=O)CSc1nc2ccc(Nc3nc(N4CCOCC4)nc(N4CCOCC4)n3)cc2s1,-44.9,-0.9,45.7,56.7*,-45.7,-2.6
Cc1ccc(-c2nc(SC(C)C(=O)N3CCOCC3)n[nH]2)cc1 (configuration not stated),-6.9,-0.1,-2.2,-20.5,2.2,.
NNC(=O)CCN1CCCCC1,-8.4,-0.5,.,82.8*,.,2.7
C[C@@H]1CN([C@H](C)CO)C(=O)c2cc(NC(=O)Nc3ccc(C(F)(F)F)cc3)ccc2O[C@H]1CN(C)Cc1ccc(Cl)c(Cl)c1,2.8,.,-53.4,47.0,53.4,.
COc1ccccc1-c1cc(NC=O)c2ncc(-c3cccc(C(=O)N(C)C)c3)n2c1,?,.,.,58.8*,.,68.2*
O=C(NC(=S)N(Cc1ccccc1)Cc1ccccc1)C1CCCCC1,.,-0.7,15.9,53.7*,-15.9,-0.5
